Compound activity: PubChem BioAssay, several laboratories
This is a sample that favours compounds with a hit; in the whole collection about 3.9% have one here.
NS3 helicase inh = inhibitors of Hepatitis C virus NS3 helicase | NS3 helicase DNA unwinding, Cy5 molecular beacon fluorescence | inhibition, % at 10.9 µM | 290,000 compounds, 0.56% hits | AID 1800;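 active means inhibition above the mean of all tested compounds plus 3 SD, set per campaign, cut at about 35% in these data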
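assay system = NS3 helicase fragment of HCV | buffer or medium = MOPS pH 6.5, MgCl2, DTT, Tween20, BSA | timing = 60 min unwinding reaction at 25 °C after ATP addition | signal = Cy5 beacon fluorescence read at start and 1 h | read-out basis = % inhibition of unwinding | control set = low DMSO, high thioflavine S at 110 µM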
HCV core dimer = blocks dimerization of HCV core protein | inhibition, % at 5 µM | AID 1899 | TR-FRET GST/Flag-core106 dimerization, 1536-well | 300,000 compounds, 0.33% hits;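 active means inhibition above the mean of all tested compounds plus 3 SD, set per screening campaign, cut at about 45% in these data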
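assay system = GST-tagged and Flag-tagged HCV core protein residues 1-106 | controls = unlabelled core106 and no-GST-core106 wells | incubation = compound-protein-antibody incubation 4 h at 22.5 °C | probe or stimulus = Eu donor and XL665 acceptor anti-tag antibodies | read-out = % inhibition based on acceptor/donor emission ratio | signal = TR-FRET 671 and 617 nm emission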
FID counter = counter-screen for HCV NS3 helicase inhibitors: DNA intercalator displacement. DNA fluorescent intercalator displacement, fluorescence. inhibition, % at 7.9 µM. 290,000 compounds, 0.17% hits; in the data active means inhibition above about 37%;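 further: higher means more ethidium bromide displaced from hairpin DNA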
HSF1 inh = HSF1 inhibition; NIH3T3-HGL HSE-luciferase, MG132-induced, luminescence 8 h; stronger effect = lower value; activity change, negative = inhibition, % at 7.5 µM (by protocol); 300,000 compounds, 0.77% hits; AID 2098;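 active means more than half of replicate wells show activity change below -50%, luminescence cut by over half; inconclusive means some wells, but at most half, below -50%; inactive means no replicate well below -50%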;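 further: luciferase reports HSF-1 transcriptional activity via heat shock element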
HSP90 refold inh = inhibitors of HSP90 luciferase refolding in rabbit reticulocyte lysate | luciferase refolding luminescence, 3 h | AID 1789 | 290,000 compounds, 0.91% hits | inhibition, % at 5.6 µM;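 active means inhibition above the screen-wide mean plus 3 SD, computed separately per campaign, cut at about 16% in these data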;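 further: inhibitors lower the luminescence because luciferase stays unfolded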
HSF1 activator = increases HSF-1 driven luciferase reporter signal; NIH3T3-HGL HSF-1 luciferase reporter, MG132, 8 h; 100% = twice DMSO control signal; 300,000 compounds, 1.7% hits; activation, % at 9 µM;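 active means mean replicate activation of at least 50% with a set share of replicates each reaching 50%; inconclusive means only one of those two conditions met; inactive means mean below 50% and too few replicates reaching it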
HSP90 inh confirm = confirmation of HSP90 inhibitors. AID 1846. shares compounds with HSP90 refold inh. 2,300 compounds, 64% hits. rabbit reticulocyte lysate, luciferase refolding luminescence, 3 h. inhibition, % at 5.9 µM; in the data active means inhibition above about 18%
luciferase ctr = firefly luciferase inhibition, HSP90 counter-screen; AID 1847; purified native firefly luciferase, luminescence; shares compounds with HSP90 refold inh; inhibition, % at 5.9 µM; 2,300 compounds, 48% hits;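 active means inhibition above the mean inhibition of all tested sample wells plus 3 SD, cut at about 10% in these data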
Target sequence (P08659 whole entry, looked up): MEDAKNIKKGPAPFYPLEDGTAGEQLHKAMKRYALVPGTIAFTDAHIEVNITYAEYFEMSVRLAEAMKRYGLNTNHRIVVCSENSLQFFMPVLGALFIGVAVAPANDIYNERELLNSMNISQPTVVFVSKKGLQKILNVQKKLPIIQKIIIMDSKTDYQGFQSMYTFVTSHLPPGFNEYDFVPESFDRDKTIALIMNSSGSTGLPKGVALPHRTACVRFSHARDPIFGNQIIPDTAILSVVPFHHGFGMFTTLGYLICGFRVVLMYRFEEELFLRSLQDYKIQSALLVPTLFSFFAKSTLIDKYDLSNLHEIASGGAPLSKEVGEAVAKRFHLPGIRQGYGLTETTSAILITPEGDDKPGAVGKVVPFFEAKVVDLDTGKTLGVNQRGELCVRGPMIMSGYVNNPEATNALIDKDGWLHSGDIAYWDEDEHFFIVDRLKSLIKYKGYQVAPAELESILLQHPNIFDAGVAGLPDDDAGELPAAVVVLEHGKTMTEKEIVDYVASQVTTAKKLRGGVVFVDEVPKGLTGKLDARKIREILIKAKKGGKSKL
Large screens that a line does not name were inactive (follow-up assays come after a bar, where shown).

COc1ccc(N2CCN(/C(=N\S(=O)(=O)c3ccccc3)Nc3nc(C)cc(C)n3)CC2)cc1	HSP90 refold inh 39.0 | HSP90 inh confirm inactive | luciferase ctr inactive
CC(=O)N(CCC(Cc1ccccc1)c1ccco1)Cc1ccco1 (stereo unspecified)	HSP90 refold inh 21.9 (no result: HSF1 inh, HSF1 activator) | HSP90 inh confirm inactive | luciferase ctr inactive
Cn1c(C2CCCN2C(=O)OC(C)(C)C)n[nH]c1=S (stereo unspecified)	HSP90 refold inh 34.2 | HSP90 inh confirm inactive | luciferase ctr inactive
CCOc1ccc(C(=O)Nc2nnc(SCC(=O)NCC3CCCO3)s2)cc1 (stereo unspecified)	HSP90 refold inh 36 | HSP90 inh confirm 61 | luciferase ctr 44
O=C(O)c1cn(Cc2cccnc2)c(=O)c2ccccc12	none
CC(C)(C)c1ccc(C(=O)Nc2ccc(CC(=O)O)cc2)o1	HSF1 inh -59.3, HSP90 refold inh 22.4 | HSP90 inh confirm 23.2 | luciferase ctr inactive
COC(=O)c1ccc(N=c2sc(C(=O)OC)cc(=O)n2C)cc1	none (no result: HCV core dimer, HSF1 inh, HSF1 activator)
Cc1ccc2nc(-c3cccc(N)c3)oc2c1	HSP90 refold inh 23.4 | HSP90 inh confirm 66.6 | luciferase ctr 63.9
Cc1ccc(C)c(-n2c(CNC(=O)c3ccco3)nnc2SCC(=O)Nc2nnc(C)s2)c1	none
O=C(Cc1ccsc1)N1CCc2c([nH]c3ccccc23)C1c1ccccn1 (stereo unspecified)	none
Oc1ccc(C=Nc2cccc3ncccc23)c(O)c1	none
COc1ccc(-n2ncc3c(NC(C)C)ncnc32)cc1	HSP90 refold inh 17.1 | HSP90 inh confirm 43.3 | luciferase ctr 31.2
CCOC(=O)C1=C(N)N2C(=O)C(C)SC2=C(C(=O)OCC)C1c1ccccc1 (stereo unspecified)	none
COc1ccc(CCNC(=O)c2ccnc(C(C)(C)C)c2)cc1OC	none (no result: NS3 helicase inh, FID counter, HSP90 refold inh)
Cc1cnc(NC(=O)COc2ccccc2Cl)s1	HSP90 refold inh 58.2 | HSP90 inh confirm 79.1 | luciferase ctr 77.5
O=C(O)c1ccc2nc(-c3ccccc3)sc2c1	HSF1 inh -57.9, HSP90 refold inh 94.6 | HSP90 inh confirm 95.0 | luciferase ctr 78.8
O=C(Nc1ccccc1)c1cc2n(n1)C(C(F)(F)F)CC(C1CC1)N2 (stereo unspecified)	none (no result: HSF1 inh, HSF1 activator)
O=C(O)c1cc(S(=O)(=O)NC(Cc2c[nH]c3ccccc23)C(=O)O)ccc1Cl (stereo unspecified)	none
CCOc1ccccc1NC(=O)CC1SC(=N)N(c2ccccc2)C1=O (stereo unspecified)	none (no result: HSF1 inh, HSF1 activator)
COc1ccc(CC(=O)N[C@@H](C)C(=O)N2CCC3(CC2)NCCc2[nH]cnc23)cc1	none
CCn1c(C)nc2cc(-c3nc4n(n3)Cc3ccccc3-4)ccc21	HSF1 inh -93, HSP90 refold inh 88 | HSP90 inh confirm 97 | luciferase ctr 92
Cc1noc(C)c1COC(=O)Cc1ccc(Cl)c(Cl)c1	none
Cc1nc(NC(=O)c2ccccc2)sc1-c1csc(Nc2ccc(Cl)cc2)n1	HSP90 refold inh 37 | HSP90 inh confirm 26 | luciferase ctr inactive
O=S(=O)(O)c1cccc(N=Nc2c(O)ccc3ccccc23)c1	HSP90 refold inh 33.2 | HSP90 inh confirm 34.3 | luciferase ctr inactive
CC(C)(C)c1ccc(C(=O)CC(=O)c2cc(Cl)ccc2O)cc1	none
COc1cccc(/C=N/NC(=S)Nc2cccc(C(=O)O)c2)c1O	HSP90 refold inh 25 | HSP90 inh confirm 50 | luciferase ctr 27
CSCC[C@H](NC(=O)[C@H](Cc1ccccc1)n1c(=O)[nH]c2ccccc2c1=O)C(=O)NCC1CCC(C(=O)O)CC1 (stereo partly specified)	none
COC(=O)C1=C(C)NC(=O)NC1c1ccc(-c2ccccc2Cl)o1 (stereo unspecified)	none
N#C/C(=C\c1ccc[nH]1)C(=O)Nc1ccccc1F	none (no result: HCV core dimer, HSF1 inh, HSF1 activator)
COc1ccc(NC(=O)CSc2c(C)nn(-c3nnc(C)c(=O)[nH]3)c2C)cc1	none
CCCN1CCN(S(=O)(=O)c2ccc3c(c2)OCCO3)CC1	none
CCC(=O)NCCNc1nc2cc(C)cc(C)c2cc1C#N	none
N/C(=N\OC(=O)c1ccccc1Cl)c1ccccn1	HSP90 refold inh 72.7 | HSP90 inh confirm 67.6 | luciferase ctr 88.6
Cc1nc(NC(=O)c2ccccc2)sc1-c1csc(Nc2ccc(F)cc2)n1	HSP90 refold inh 44 | HSP90 inh confirm 31 | luciferase ctr inactive
CC(C)(C)C(=O)Nc1ccc(-c2cn3ccsc3n2)cc1	HSP90 refold inh 29.0 | HSP90 inh confirm 48.8 | luciferase ctr 32.6
CCc1nnc(N/N=C/c2c(Cl)cccc2Cl)n1N	HSP90 refold inh 57, HSF1 activator inconclusive | HSP90 inh confirm inactive | luciferase ctr inactive
CN(C)c1ccc(N=Nc2ccccc2Br)cc1	HSP90 refold inh 52.3 | HSP90 inh confirm 64.8 | luciferase ctr 53.6
Nn1cnnc1N/N=C\c1ccc(-c2ccccc2[N+](=O)[O-])o1	HSP90 refold inh 76.2 (no result: HCV core dimer) | HSP90 inh confirm inactive | luciferase ctr inactive
COc1ccc(OCC(NS(=O)(=O)c2ccc(-n3cnnn3)cc2)C(C)C)cc1 (stereo unspecified)	none
COc1cccc(/C=N/NC(=O)c2ccc(-c3ccccc3)cc2)c1O	none
CC(C)(C)OC(=O)N1CCC(CNC(=O)Nc2ccccc2)CC1	none
COc1ccc(CCNC(=O)C2CC(=O)N(C3CCCC3)C2)cc1OC (stereo unspecified)	none (no result: HSF1 inh, HSF1 activator)
O=C(Nc1ccc(-c2csc(Nc3ccccc3)n2)cc1)c1ccccc1	none
N#Cc1ccc(C2=NC(C(F)(F)F)(C(F)(F)F)c3c(n(Cc4ccco4)c(=O)[nH]c3=O)N2)cc1	none
Cn1c(=O)cc(SCC(=O)NCc2ccco2)c2ccccc21	none
O=C(NCc1ccc(F)cc1)C1CCCN1C(=O)Nc1cccc(F)c1 (stereo unspecified)	HSP90 refold inh 23.6 | HSP90 inh confirm inactive | luciferase ctr inactive
CCc1nn2cc(-c3ccccc3)nc2s1	HSP90 refold inh 64.9 | HSP90 inh confirm 81.2 | luciferase ctr 73.5
CCc1ccc(S(=O)(=O)/N=C2\C=C(Nc3ccc(O)cc3)C(=O)c3ccccc32)cc1	HSF1 inh -95.2, HSP90 refold inh 31.1 | HSP90 inh confirm 71.6 | luciferase ctr inactive
Cn1nc(-c2ccc(Cl)cc2)nc2c(=O)n(C)c(=O)nc1-2	HCV core dimer 68.0, HSF1 inh -95.0, HSP90 refold inh 94.8 | HSP90 inh confirm 96.8 | luciferase ctr 89.8
O=C1c2ccccc2C(=O)N1CC1c2ccccc2CCN1C(=O)CN1CCOCC1 (stereo unspecified)	none
COc1ccc(/C=N/n2c(-c3ccco3)nc3ccccc3c2=O)cc1	HSP90 refold inh 19.0 | HSP90 inh confirm inactive | luciferase ctr inactive
Cc1cc(N2C(=O)CC(N3CCN(C(c4ccccc4)c4ccccc4)CC3)C2=O)no1 (stereo unspecified)	none
COc1ccccc1C(=O)O/N=C(\N)c1ccccn1	HSP90 refold inh 28.4 | HSP90 inh confirm inactive | luciferase ctr inactive
CC(=O)c1cc(-c2ccccc2)n(CCC(=O)NC2CCCCC2)c1C	HSP90 refold inh 27.0 | HSP90 inh confirm inactive | luciferase ctr inactive
